# The sample as a whole holds a higher share of hits than the screen did.
# Fibroblast inh: blocks proliferation of human lung fibroblasts | viability, % at 10 µM | LL 47 human lung fibroblast viability, ATP luminescence; active compounds read low | actives 1.1% (n = 85,000);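 active means viability at or below 50% in the single dose screen; inactive means viability above 50%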;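 further: compound exposure lasted 72 h before the ATP readout; 100% = median luminescence of untreated cell-only wells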
#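 Material: human LL 47 lung fibroblast cells; quantity: 1,150 cells/well; medium: IMEM plus 15% FBS; doses: 0.1% DMSO in all compound wells; timing: overnight attachment after seeding, then 72 h compound exposure at 37 °C; detection: CellTiter-Glo luminescence; measure: % viability of median cell-only signal; controls: cell-only wells, no compound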
# HCT116 PTEN-null: PTEN-deleted cell growth suppression; viability, % at 10 µM; HCT116 PTEN-null viability, CellTiter-Glo, 60 h; active compounds read low; AID 827; actives 1.2% (n = 140,000);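 active means viability at or below a set limit, 4 SD under the median of all tested compounds, cut at about 3.7% in these data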;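 further: PTEN knockout HCT116 line with beta catenin targeted HCT116 as companion control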
# H69AR growth 86K: growth inhibitors of human H69AR lung tumor cells. H69AR lung tumor viability, ATP luminescence, 72 h; active compounds read low. AID 598. actives 6% (n = 85,000). viability, % at 10 µM;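 active means viability at or below 40%; inactive means viability above 40%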;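 further: multidrug resistant small cell line overexpressing MRP-1 efflux transporter; 100% = mean luminescence of untreated control wells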
# HUVEC prolif 384: blocks proliferation of human endothelial cells | HUVEC proliferation, CellTiter-Glo luminescence, 72 h; active compounds read low | AID 648 | viability, % at 10 µM (by protocol) | actives 1.1% (n = 86,000);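 active means viability at or below 30%; inactive means viability above 30%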;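 further: 100% = median luminescence of DMSO-only cell control wells on each plate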
# HCT116 bCat-KO: beta-catenin-lacking colon tumor cell growth suppression; AID 818; HCT116 beta-catenin knockout viability, CellTiter-Glo, 60 h; active compounds read low; viability, % at 10 µM; actives 1.5% (n = 140,000);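 active means viability at or under a set limit, the compound median less 4 SD, cut at about 6% in these data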;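 further: 0% = Hyamine 1622 control at 20 µM and 100% = untreated cell control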
# Active calls of the source: *; / = no result shown.
SMILES,Fibroblast inh,HCT116 PTEN-null,H69AR growth 86K,HUVEC prolif 384,HCT116 bCat-KO
Cc1cc2c3c(c1)C1(C(=O)N3C(C)(C)CC2C)C(C#N)=C(N)Oc2n[nH]c(C)c21 (stereo not given),93,27,20*,74,27
Cc1ccc(/C=N\NC(=O)C2CN(S(=O)(=O)c3ccccc3)CCN2S(=O)(=O)c2ccccc2)cc1 (stereo not given),/,73,/,/,77
COC(=O)CSC1=NS(=O)(=O)c2ccccc21,69,99,37*,80,103
Cc1cc2oc(=O)cc(CN3CCOCC3)c2cc1C,97,88,79,96,86
NC(=O)c1oc2ccccc2c1NC(=O)c1nc2ccccc2s1,95,82,91,91,86
O=C(CN1N=C(c2ccccc2)CCC1=O)NCc1ccco1,/,106,/,/,94
Fc1ccccc1-c1nc(NCCCN2CCOCC2)c2ccccc2n1,105,84,50,86,79
CCc1ccc2nc3nc(C)cc(C)c3c(N)c2c1,/,3.2*,/,/,4.0*
Cc1ccc(-n2nc(C)cc2NC(=O)c2ccc(C)s2)cc1,90,92,65,86,90
O=C1c2ccccc2C(=O)N1CN(C(=O)c1ccccc1[N+](=O)[O-])c1ccc(F)cc1,/,95,/,/,92
O=C(NCc1ccco1)c1cc2cc3ccc(Cl)cc3nc2o1,53,18,9.5*,69,9
CC1CC(C)CN(S(=O)(=O)c2ccc(C(=O)Nc3nnc(-c4cccs4)o3)cc2)C1 (stereo not given),72,7,45,4.2*,14
CSc1ccc(-c2nnn(Cc3ccc(C)cc3)n2)cc1,106,96,100,89,92
O=C(CCCN1CC=C(n2c(=O)[nH]c3ccccc32)CC1)c1ccc(F)cc1,90,87,67,89,85
CCN(CC)C(=O)c1ccc2c(c1[N+](=O)[O-])C(=O)c1ccccc1C2=O,/,2.6*,/,/,8
Cc1oc(C)c2c(=O)ccc3c(c12)OC(N)=C(C#N)C3c1ccccc1 (stereo not given),89,92,91,63,83
COCCCn1c(C)nc2c(c1=O)c1nc3ccccc3nc1n2CCc1ccccc1,/,62,/,/,73
CC(C)C(=O)N(c1cc2sc(=O)oc2c2ccccc12)S(=O)(=O)c1cccs1,97,93,22*,103,101
O=C(/C=C/c1cccc([N+](=O)[O-])c1)NC(=S)Nc1cccc(NC(=O)c2ccccc2Cl)c1,/,2.8*,/,/,11
COc1ccc(-c2coc3cc4oc(=O)c5ccccc5c4cc23)cc1F,/,6,/,/,4.5*
CCCCN(CC)c1nc(N)c(C#N)c(CC#N)c1C#N,96,83,89,78,86
O=C(O)c1ccc(Cl)c(S(=O)(=O)NCc2ccco2)c1,98,102,91,106,99
COc1ccccc1NC(=O)NS(=O)(=O)c1ccc(C)cc1,100,92,92,98,100
CCOc1cc(C2Nc3cccc4cccc(c34)N2)ccc1O,98,94,36*,61,89
CCC(Sc1nc(=O)cc(N)n1-c1ccccc1)C(=O)Nc1ccc(Cl)cn1 (stereo not given),102,/,90,93,/
SMILES,Fibroblast inh,HCT116 PTEN-null,H69AR growth 86K,HUVEC prolif 384,HCT116 bCat-KO
Cc1ccc(C(=O)c2cc(C)sc2NC(=O)CN2CCN(C(=O)c3ccco3)CC2)cc1,86,71,28*,70,68
Cc1oc(-c2ccc(Cl)cc2)nc1CN1CCC(C(=O)N2CCc3ccccc3C2)CC1,78,15,1.3*,34,14
Nc1nc(NC(=O)c2ccccc2)nn1-c1ccccc1,/,105,/,/,92
COc1ccc(/C=N/NC(=O)c2nc(Cl)c(Cl)c(N)c2Cl)cc1COc1ccccc1F,/,20,/,/,13
COc1cc(C(=O)Nc2ccc(OCC(=O)O)cc2)cc(OC)c1OC,101,96,100,97,92
CCOc1ccc(C(=O)Nc2ccccc2N2CCCC2)cc1,92,69,36*,96,73
Cc1ccc2cc(CCNC(=O)c3ccc4c(c3)OCO4)c(=O)[nH]c2c1C,105,89,89,105,88
Cc1cccc(OCc2n[nH]c(=S)n2C2CCCCC2)c1,84,77,22*,64,82
CC1(C)Cc2nc3sc4c(SCC(=O)NCc5ccccc5)ncnc4c3cc2CO1,55,/,0.7*,50,12
Cc1ccc(-c2nc3cccnc3s2)cc1NS(=O)(=O)c1ccc2c(c1)OCCO2,91,79,21*,70,73
c1ccc(CCNc2ncnc3scc(C4COc5ccccc5O4)c23)cc1 (stereo not given),97,50,28*,87,55

# Screens from PubChem.
